The structures appear in SMILES notation.

The results in this text go back to ChEMBL document CHEMBL4196066, “Design and synthesis of furyl/thineyl pyrroloquinolones based on natural alkaloid perlolyrine, lead to the discovery of potent and selective PDE5 inhibitors” (Eur J Med Chem, 2018).

Assay [1] deals with T1, cGMP-specific 3',5'-cyclic phosphodiesterase (Homo sapiens, UniProt O76074). Briefly: Inhibition of N-terminal GST-tagged full length recombinant human PDE5A1 catalytic domain expressed in Baculovirus infected Sf9 insect cells using FAM-cGMP as substrate after 1 hr by fluorescence polarization assay.
For a further assay, the system named is Oryctolagus cuniculus. Briefly: Vasorelaxant activity in iv dosed New Zealand rabbit assessed as induction of ICP change in response to electrically pelvic nerve stimulation administered as bolus dose. The assay is classed as functional.
Assay [2] concerns Thoracic aorta. Briefly: Vasorelaxant activity in norepinephrine-pretreated New Zealand rabbit thoracic aorta assessed as increase in aortic relaxation at 1 uM measured after 15 mins relative to control. Type of assay: functional, Oryctolagus cuniculus. More on the design: scale not given: the % may be the effect or the level left. Summed up:
(§1)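 Thoracic aortic rings from New Zealand white rabbits were held in Krebs buffer at 2 g resting tension (0%) and equilibrated 2 h. Rings were contracted to maximum with 1 µM norepinephrine (100%). Compounds were added cumulatively at 15 min intervals, with tension recorded 15 min after each dose. Relaxation % = (max − recorded)/(max − 2 g) × 100; n = 1–2 rings.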

For assay [3], the species on record is Homo sapiens. The assay can be described thus: Selectivity ratio of IC50 for N-terminal FLAG-tagged human PDE2A1 (2 to 941 residues) to IC50 for N-terminal GST-tagged full length recombinant human PDE5A1 catalytic domain.
Assay [4] is filed under the species Homo sapiens. The assay can be described thus: Selectivity ratio of IC50 for N-terminal GST-tagged full length recombinant human PDE1A to IC50 for N-terminal GST-tagged full length recombinant human PDE5A1 catalytic domain.
The species named for assay [5] is Homo sapiens. Briefly: Selectivity ratio of IC50 for N-terminal GST-tagged full length recombinant human PDE4A1A to IC50 for N-terminal GST-tagged full length recombinant human PDE5A1 catalytic domain.
For assay [6], the target named is 3',5'-cyclic-AMP phosphodiesterase 4A (Homo sapiens) (UniProt P27815). Briefly: Inhibition of N-terminal GST-tagged full length recombinant human PDE4A1A expressed in Baculovirus infected Sf9 insect cells at 1.5 uM using FAM-cAMP as substrate after 1 hr by fluorescence polarization assay relative to control.
Chain of 3',5'-cyclic-AMP phosphodiesterase 4A (Homo sapiens) (P27815 whole entry): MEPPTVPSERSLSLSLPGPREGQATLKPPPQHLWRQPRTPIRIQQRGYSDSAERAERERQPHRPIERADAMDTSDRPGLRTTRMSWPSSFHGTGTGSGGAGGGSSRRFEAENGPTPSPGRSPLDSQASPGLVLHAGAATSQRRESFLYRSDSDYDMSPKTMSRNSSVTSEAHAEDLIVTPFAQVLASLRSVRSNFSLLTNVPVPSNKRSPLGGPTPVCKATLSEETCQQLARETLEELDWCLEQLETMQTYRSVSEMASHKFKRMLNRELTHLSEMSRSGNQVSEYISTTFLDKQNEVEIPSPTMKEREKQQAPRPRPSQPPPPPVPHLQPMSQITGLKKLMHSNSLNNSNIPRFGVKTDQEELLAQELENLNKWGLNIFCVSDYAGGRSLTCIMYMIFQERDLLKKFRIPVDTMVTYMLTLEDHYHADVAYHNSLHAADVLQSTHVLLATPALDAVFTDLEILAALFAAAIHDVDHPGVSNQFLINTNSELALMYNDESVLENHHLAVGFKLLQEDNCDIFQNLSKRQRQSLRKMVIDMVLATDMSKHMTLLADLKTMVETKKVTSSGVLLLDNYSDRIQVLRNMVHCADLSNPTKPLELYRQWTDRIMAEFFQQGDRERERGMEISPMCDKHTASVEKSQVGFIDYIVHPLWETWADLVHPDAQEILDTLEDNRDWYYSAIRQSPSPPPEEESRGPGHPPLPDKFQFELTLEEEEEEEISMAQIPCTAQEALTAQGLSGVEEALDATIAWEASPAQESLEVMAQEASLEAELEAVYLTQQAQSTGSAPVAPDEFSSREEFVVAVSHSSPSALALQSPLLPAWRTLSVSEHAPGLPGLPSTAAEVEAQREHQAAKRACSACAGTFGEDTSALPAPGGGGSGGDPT
In assay [7] the target is Cone cGMP-specific 3',5'-cyclic phosphodiesterase subunit alpha' (Homo sapiens, UniProt P51160). Briefly: Inhibition of N-terminal GST-tagged full length recombinant human PDE6C expressed in Baculovirus infected Sf9 insect cells using […] as substrate after 1 hr by fluorescence polarization assay. A general note: Fluorescence polarisation rises when a labelled molecule tumbles more slowly, as on binding a larger partner.
Chain of Cone cGMP-specific 3',5'-cyclic phosphodiesterase subunit alpha' (P51160 whole entry): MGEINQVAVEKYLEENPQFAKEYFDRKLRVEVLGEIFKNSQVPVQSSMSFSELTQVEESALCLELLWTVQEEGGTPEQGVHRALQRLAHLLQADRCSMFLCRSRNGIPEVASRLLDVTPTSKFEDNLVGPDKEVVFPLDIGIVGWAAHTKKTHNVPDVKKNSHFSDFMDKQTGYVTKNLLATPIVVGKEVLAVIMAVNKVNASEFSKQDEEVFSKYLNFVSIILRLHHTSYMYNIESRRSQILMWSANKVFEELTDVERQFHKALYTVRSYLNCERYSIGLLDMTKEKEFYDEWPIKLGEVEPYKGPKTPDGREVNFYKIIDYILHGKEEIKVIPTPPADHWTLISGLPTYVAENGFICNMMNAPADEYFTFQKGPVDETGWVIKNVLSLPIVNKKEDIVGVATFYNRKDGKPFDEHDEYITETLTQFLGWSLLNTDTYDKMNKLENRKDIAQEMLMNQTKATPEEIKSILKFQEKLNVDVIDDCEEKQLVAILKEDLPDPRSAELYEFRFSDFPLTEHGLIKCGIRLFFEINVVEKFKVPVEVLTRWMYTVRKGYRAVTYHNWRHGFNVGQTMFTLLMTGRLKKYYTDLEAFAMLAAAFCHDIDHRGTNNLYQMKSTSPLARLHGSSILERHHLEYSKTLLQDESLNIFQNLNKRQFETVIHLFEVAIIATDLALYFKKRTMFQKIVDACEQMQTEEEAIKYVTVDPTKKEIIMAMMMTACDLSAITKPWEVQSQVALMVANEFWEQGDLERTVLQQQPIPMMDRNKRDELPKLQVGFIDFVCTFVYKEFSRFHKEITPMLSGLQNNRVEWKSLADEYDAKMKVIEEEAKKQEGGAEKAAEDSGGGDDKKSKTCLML

The target of assay [8] is Dual specificity calcium/calmodulin-dependent 3',5'-cyclic nucleotide phosphodiesterase 1A (Homo sapiens) (UniProt P54750). Briefly: Inhibition of N-terminal GST-tagged full length recombinant human PDE1A expressed in Baculovirus infected Sf9 insect cells at 6 uM using FAM-cAMP as substrate after 1 hr by fluorescence polarization assay relative to control.
Chain of Dual specificity calcium/calmodulin-dependent 3',5'-cyclic nucleotide phosphodiesterase 1A (Homo sapiens) (P54750 whole entry, the tested form may be a part): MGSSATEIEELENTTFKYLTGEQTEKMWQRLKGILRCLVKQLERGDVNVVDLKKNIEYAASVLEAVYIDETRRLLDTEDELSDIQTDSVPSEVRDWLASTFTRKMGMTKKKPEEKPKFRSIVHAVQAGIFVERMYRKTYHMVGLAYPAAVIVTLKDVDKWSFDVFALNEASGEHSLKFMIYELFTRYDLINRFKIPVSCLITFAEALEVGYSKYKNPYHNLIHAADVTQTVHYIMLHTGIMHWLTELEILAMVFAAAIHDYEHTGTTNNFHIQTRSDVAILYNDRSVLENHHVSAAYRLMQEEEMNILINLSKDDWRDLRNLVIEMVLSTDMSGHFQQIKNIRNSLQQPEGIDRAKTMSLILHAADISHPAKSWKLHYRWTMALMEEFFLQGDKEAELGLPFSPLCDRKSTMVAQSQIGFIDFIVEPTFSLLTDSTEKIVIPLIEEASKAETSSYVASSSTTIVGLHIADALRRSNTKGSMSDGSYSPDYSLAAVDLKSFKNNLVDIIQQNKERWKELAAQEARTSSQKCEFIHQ
The target of assay [9] is cGMP-dependent 3',5'-cyclic phosphodiesterase (Homo sapiens) (UniProt O00408). The assay can be described thus: Inhibition of N-terminal FLAG-tagged human PDE2A1 (2 to 941 residues) expressed in Baculovirus infected Sf9 insect cells at 6 uM using FAM-cAMP as substrate after 1 hr by fluorescence polarization assay relative to control.
Chain of cGMP-dependent 3',5'-cyclic phosphodiesterase (Homo sapiens) (O00408 whole entry, the tested form may be a part): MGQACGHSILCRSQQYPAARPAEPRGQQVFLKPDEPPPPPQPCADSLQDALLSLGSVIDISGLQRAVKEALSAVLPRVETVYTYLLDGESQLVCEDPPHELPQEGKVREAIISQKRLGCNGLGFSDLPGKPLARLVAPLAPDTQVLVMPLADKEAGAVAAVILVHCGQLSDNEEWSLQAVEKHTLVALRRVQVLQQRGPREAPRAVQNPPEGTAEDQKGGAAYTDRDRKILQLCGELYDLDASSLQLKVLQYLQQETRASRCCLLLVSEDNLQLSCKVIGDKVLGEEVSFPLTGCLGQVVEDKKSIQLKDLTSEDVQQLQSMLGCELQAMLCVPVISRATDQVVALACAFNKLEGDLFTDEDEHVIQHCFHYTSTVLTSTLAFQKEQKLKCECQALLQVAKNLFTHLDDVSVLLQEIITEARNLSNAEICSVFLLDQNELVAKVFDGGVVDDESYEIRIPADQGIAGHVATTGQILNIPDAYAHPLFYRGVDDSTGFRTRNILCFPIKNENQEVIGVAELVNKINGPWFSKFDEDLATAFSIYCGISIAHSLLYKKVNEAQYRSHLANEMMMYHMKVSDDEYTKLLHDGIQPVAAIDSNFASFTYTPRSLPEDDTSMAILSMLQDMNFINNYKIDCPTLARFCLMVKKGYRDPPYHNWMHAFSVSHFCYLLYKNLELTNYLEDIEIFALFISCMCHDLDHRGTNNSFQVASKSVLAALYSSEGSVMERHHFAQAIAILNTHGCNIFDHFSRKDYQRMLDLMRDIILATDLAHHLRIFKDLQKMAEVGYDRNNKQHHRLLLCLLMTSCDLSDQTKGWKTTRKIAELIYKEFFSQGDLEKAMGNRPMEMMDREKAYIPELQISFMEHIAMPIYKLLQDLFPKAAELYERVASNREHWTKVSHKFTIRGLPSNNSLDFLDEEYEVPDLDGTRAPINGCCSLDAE
Assay [10] is filed under the species Homo sapiens. Briefly: Selectivity ratio of IC50 for N-terminal GST-tagged full length recombinant human PDE6C to IC50 for N-terminal GST-tagged full length recombinant human PDE5A1 catalytic domain.
Assay [11] concerns the target cGMP-inhibited 3',5'-cyclic phosphodiesterase 3B (Homo sapiens) (UniProt Q13370). The assay can be described thus: Inhibition of N-terminal GST-tagged recombinant human PDE3B (592 end residues) expressed in Baculovirus infected Sf9 insect cells at 6 uM using FAM-cAMP as substrate after 1 hr by fluorescence polarization assay relative to control.
The species named for assay [12] is Homo sapiens. The assay can be described thus: Selectivity ratio of IC50 for N-terminal GST-tagged recombinant human PDE3B (592 end residues) to IC50 for N-terminal GST-tagged full length recombinant human PDE5A1 catalytic domain.
For assay [13], the target named is cGMP-inhibited 3',5'-cyclic phosphodiesterase 3B (Homo sapiens) (UniProt Q13370). Briefly: Inhibition of N-terminal GST-tagged recombinant human PDE3B (592 end residues) expressed in Baculovirus infected Sf9 insect cells at 250 uM using FAM-cAMP as substrate after 1 hr by fluorescence polarization assay relative to control.
Chain of cGMP-inhibited 3',5'-cyclic phosphodiesterase 3B (Homo sapiens) (Q13370 whole entry, looked up, the tested form may be a part): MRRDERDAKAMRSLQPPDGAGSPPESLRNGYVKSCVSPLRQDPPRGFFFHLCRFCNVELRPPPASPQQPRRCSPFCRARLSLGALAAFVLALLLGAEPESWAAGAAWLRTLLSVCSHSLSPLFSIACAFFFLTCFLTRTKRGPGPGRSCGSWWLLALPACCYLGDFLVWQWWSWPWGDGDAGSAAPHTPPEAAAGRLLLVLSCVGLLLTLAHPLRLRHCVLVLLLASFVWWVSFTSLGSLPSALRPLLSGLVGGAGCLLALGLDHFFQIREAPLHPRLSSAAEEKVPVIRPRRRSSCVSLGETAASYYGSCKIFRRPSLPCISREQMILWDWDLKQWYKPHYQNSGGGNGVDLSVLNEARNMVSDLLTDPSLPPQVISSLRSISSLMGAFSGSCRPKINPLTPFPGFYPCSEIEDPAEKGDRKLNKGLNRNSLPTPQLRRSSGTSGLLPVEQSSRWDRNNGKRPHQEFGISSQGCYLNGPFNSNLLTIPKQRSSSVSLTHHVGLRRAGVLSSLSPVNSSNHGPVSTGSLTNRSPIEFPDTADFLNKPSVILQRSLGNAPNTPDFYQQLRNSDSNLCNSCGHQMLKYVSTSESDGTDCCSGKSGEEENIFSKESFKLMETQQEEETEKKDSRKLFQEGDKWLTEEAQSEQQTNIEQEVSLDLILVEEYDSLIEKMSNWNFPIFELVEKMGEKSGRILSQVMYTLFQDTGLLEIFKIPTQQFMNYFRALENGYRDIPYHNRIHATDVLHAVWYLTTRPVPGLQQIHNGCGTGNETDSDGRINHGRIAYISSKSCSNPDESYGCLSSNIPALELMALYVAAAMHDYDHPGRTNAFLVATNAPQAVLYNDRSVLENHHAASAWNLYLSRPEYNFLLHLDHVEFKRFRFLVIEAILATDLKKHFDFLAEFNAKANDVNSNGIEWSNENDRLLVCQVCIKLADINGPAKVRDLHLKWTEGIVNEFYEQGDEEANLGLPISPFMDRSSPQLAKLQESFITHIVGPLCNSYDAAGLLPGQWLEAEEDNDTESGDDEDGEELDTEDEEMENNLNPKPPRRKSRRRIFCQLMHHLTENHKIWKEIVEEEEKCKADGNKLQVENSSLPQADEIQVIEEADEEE
Assay [14] addresses cGMP-dependent 3',5'-cyclic phosphodiesterase (Homo sapiens) (UniProt O00408). Briefly: Inhibition of N-terminal FLAG-tagged human PDE2A1 (2 to 941 residues) expressed in Baculovirus infected Sf9 insect cells at 40 uM using FAM-cAMP as substrate after 1 hr by fluorescence polarization assay relative to control.
In assay [15] the target is 3',5'-cyclic-AMP phosphodiesterase 4A (Homo sapiens) (UniProt P27815). The assay can be described thus: Inhibition of N-terminal GST-tagged full length recombinant human PDE4A1A expressed in Baculovirus infected Sf9 insect cells at 50 uM using FAM-cAMP as substrate after 1 hr by fluorescence polarization assay relative to control.
In assay [16] the test system is Thoracic aorta. Briefly: Vasorelaxant activity in norepinephrine-pretreated New Zealand rabbit thoracic aorta assessed as increase in aortic relaxation at 10 uM measured after 15 mins relative to control. More on the design: scale not given: the % may be the effect or the level left. Type of assay: functional, Oryctolagus cuniculus. The gist of the method: as §1

Assay [17] deals with Dual specificity calcium/calmodulin-dependent 3',5'-cyclic nucleotide phosphodiesterase 1A (Homo sapiens) (UniProt P54750). Briefly: Inhibition of N-terminal GST-tagged full length recombinant human PDE1A expressed in Baculovirus infected Sf9 insect cells at 250 uM using FAM-cAMP as substrate after 1 hr by fluorescence polarization assay relative to control.
For assay [18], the target named is cGMP-inhibited 3',5'-cyclic phosphodiesterase 3B (Homo sapiens) (UniProt Q13370). The assay can be described thus: Inhibition of N-terminal GST-tagged recombinant human PDE3B (592 end residues) expressed in Baculovirus infected Sf9 insect cells at 12.5 uM using FAM-cAMP as substrate after 1 hr by fluorescence polarization assay relative to control.
The target of assay [19] is cGMP-dependent 3',5'-cyclic phosphodiesterase (Homo sapiens) (UniProt O00408). The assay can be described thus: Inhibition of N-terminal FLAG-tagged human PDE2A1 (2 to 941 residues) expressed in Baculovirus infected Sf9 insect cells at 12.5 uM using FAM-cAMP as substrate after 1 hr by fluorescence polarization assay relative to control.
Assay [20] concerns the target Dual specificity calcium/calmodulin-dependent 3',5'-cyclic nucleotide phosphodiesterase 1A (Homo sapiens) (UniProt P54750). The assay can be described thus: Inhibition of N-terminal GST-tagged full length recombinant human PDE1A expressed in Baculovirus infected Sf9 insect cells at 12.5 uM using FAM-cAMP as substrate after 1 hr by fluorescence polarization assay relative to control.

Assay [21] addresses 3',5'-cyclic-AMP phosphodiesterase 4A (Homo sapiens) (UniProt P27815). Briefly: Inhibition of N-terminal GST-tagged full length recombinant human PDE4A1A expressed in Baculovirus infected Sf9 insect cells at 3 uM using FAM-cAMP as substrate after 1 hr by fluorescence polarization assay relative to control.
In assay [22] the target is T1, cGMP-specific 3',5'-cyclic phosphodiesterase. Briefly: Inhibition of PDE5 (unknown origin).

As to `CCc1ccc(C2c3[nH]c4ccccc4c(=O)c3CN2c2ncc(-c3ccc(OC)cc3)cn2)s1` (configuration not stated), the IC50 – broadly, the concentration needed to halve the response being measured – in assay [1] is 6.45 nM.
Consider `CCCc1nn(C)c2c(=O)[nH]c(-c3cc(S(=O)(=O)N4CCN(C)CC4)ccc3OCC)nc12`, for which, in the assay with Oryctolagus cuniculus, the ED50 (as a rule, the dose that gives a 50% effect, or the effect in half of the subjects) turned out to be 0.0143 mg/kg.
Turning to `CCc1ccc(C2c3[nH]c4ccccc4c(=O)c3CN2c2ncc(-c3ccncc3)cn2)s1` (configuration not stated), in assay [1], the IC50 is 0.6 nM.
Take `CCc1ccc(C2c3[nH]c4ccccc4c(=O)c3CN2c2ncc(-c3ccc(OC)c(OC)c3)cn2)s1` (configuration not stated): the half-maximal inhibitory concentration (IC50) in assay [1] amounted to 1.25 nM.
With `CCc1ccc(C2c3[nH]c4ccccc4c(=O)c3CN2c2ncc(-c3ccccn3)cn2)s1` (racemic), the Activity with Thoracic aorta [2] is reported as greater than 90%. Besides, the Ratio IC50 is greater than 10000 in the assay filed under Homo sapiens [3]; greater than 10000 in the assay listed under Homo sapiens [4]; greater than 2500 in the assay filed under Homo sapiens [5]; 8 in the assay listed under Homo sapiens [10]; greater than 10000 in the assay filed under Homo sapiens [12]. Further, the results for the IC50 in assay [1] and in assay [7] were 0.6 nM and 4.8 nM, respectively. In addition, the inhibition (as a rule, the relative decrease from the control value, in per cent) in assay [6] is 3%; in assay [8] it was 2.5%; in assay [9], 7%; in assay [11], 2.5%.
Take `CCc1ccc([C@H]2c3[nH]c4ccccc4c(=O)c3CN2c2ncc(-c3ccccn3)cn2)s1`: the Ratio IC50 in the assay listed under Homo sapiens [3] is greater than 1500; in the assay listed under Homo sapiens [4] it was greater than 10000; in the assay filed under Homo sapiens [5], greater than 2500; in the assay listed under Homo sapiens [10], 1.3; in the assay filed under Homo sapiens [12], greater than 10000. For the same compound, the IC50 in assay [1] is 26.9 nM; in assay [7] it was 34.1 nM. Further, the inhibition worked out at 2% in assay [13], 32% in assay [14], 1% in assay [15] and 8% in assay [17]. In addition, in the assay on Thoracic aorta [16], the Activity stood at 30%.
As for `CCc1ccc(C2c3[nH]c4ccccc4c(=O)c3CN2c2ncc(Br)cn2)s1` (configuration not stated), the IC50 in assay [1] was 3.28 nM.
On the same count and under the same terms, in the case of `CCc1ccc(C2c3[nH]c4ccccc4c(=O)c3CN2c2ncc(-c3cccnc3F)cn2)s1` (configuration not stated) it was 0.82 nM.
`CCc1ccc([C@H]2c3[nH]c4ccccc4c(=O)c3CN2c2ncc(-c3ccccn3)cn2)o1`: the inhibition in assay [18] was found to be 10%; in [19] it was 51%; in assay [20] it was 7.5%; in assay [21], 12%. The Ratio IC50 in the assay filed under Homo sapiens [3] was greater than 10000; in the assay filed under Homo sapiens [4], greater than 10000; in the assay filed under Homo sapiens [5] it was greater than 2500; in the assay listed under Homo sapiens [10], 3.9; in the assay filed under Homo sapiens [12], greater than 10000. Besides, the IC50 in assay [1] came out at 0.97 nM; in [7], 3.8 nM. Moreover, the Activity with Thoracic aorta [16] amounted to 30%.
Turning to `CCc1ccc(C2c3[nH]c4ccccc4c(=O)c3CN2c2ccc(-c3ccccn3)cn2)s1` (configuration not stated), the IC50 in assay [1] came out at 1.2 nM.
Consider `CCc1ccc(C2c3[nH]c4ccccc4c(=O)c3CN2c2ncc(-c3cccnc3)cn2)s1` (configuration not stated), for which the IC50 in [1] is 0.67 nM.
The same measure, in the same setting: in the case of `CCc1ccc(C2c3[nH]c4ccccc4c(=O)c3CN2c2ccccn2)s1` (configuration not stated) it was 2.85 nM.
The compound `OCc1ccoc1-c1nccc2c1[nH]c1ccccc12` registered an IC50 in [22] of 4900 nM.
In [22], `OCc1ccc(-c2nccc3c2[nH]c2ccccc23)o1` [PERLOLYRIN] came in with an IC50 of 9300 nM.
